Test results: ChEMBL document CHEMBL4513216, “Probing the Open Global Health Chemical Diversity Library for Multistage-Active Starting Points for Next-Generation Antimalarials” (ACS Infect Dis, 2020)

experiment: Toxicity liver stage against HepG2, at 10uM; assay type: cell-based; design: test concentration 10 uM, cell line HepG2-A16-CD81EGFP; conditions: human, HepG2-A16-CD81EGFP cells; read-out: INHIBITION
Outline: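 Uninfected HepG2-A16-CD81EGFP cells, 3 × 10^3 per well, 1536-well, plated on prespotted compound at 10 μM final, parasite-free screening media added to match infected plates; puromycin 10 μM positive, DMSO 0.5% negative; run in parallel with 48 h PbLuc assay at 37 °C, 5% CO2; viability by CellTiter-Glo luminescence, normalized to controls.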

SMILES	cytotoxicity at 10 µM
CS(=O)(=O)CCN1CCN(c2ccc(Cl)cn2)CC1	4.13%
Cc1nnc(NCc2ccccc2F)c(C#N)c1C	-9.71%
NC(=O)CN1CC(O)c2ccccc2S1(=O)=O (configuration not stated)	4.37%
CC(C)n1nc2c(cc1=O)CN(CCCN1CCCC1=O)CC2	-8.08%
CCN(CC)c1ccc2ccc(C(=O)O)cn12	1.42%
CN(Cc1ccccc1OC(F)(F)F)C(=O)C1CC1	10.8%
O=C(N1CCOCC1)n1cnc2ccccc21	-3.11%
COc1ccc(OCc2nc(C(=O)N3CCC(NC(C)=O)C3)co2)cc1 (configuration not stated)	-1.21%
Cc1cccc(OC(C)C(=O)NCC2(N(C)C)CCCC2)c1 (configuration not stated)	-13.4%
Cc1ccc2c(c1)C(=O)NCC1(CCN(C(=O)c3scnc3C)CC1)O2	-17.3%
COCCN1CCCC(c2nccnc2Nc2nc(C)cs2)C1 (configuration not stated)	-7.16%
CN(CC(=O)N1CCCC(n2ccnc2)C1)c1cnccn1 (configuration not stated)	1.41%
CN(Cc1ncc[nH]1)CC(c1cccs1)N1CCOCC1 (configuration not stated)	-4.22%
CCc1oc(C(=O)NCCNS(C)(=O)=O)cc1CN1CCCC1	5.53%
COc1cc(C(=O)NCCCc2ccccc2)on1	-2.1%
CCc1noc(CN(CC)Cc2cc3ccc(C)cc3[nH]c2=O)n1	0.417%
CC(C)CC(C)N(C)C(=O)c1nc(S(C)(=O)=O)n2ccccc12 (configuration not stated)	-9.24%
CCOCC1CN(S(=O)(=O)C2CC2)Cc2cnn(C)c21 (configuration not stated)	-66.8%
O=S(=O)(C1CC1)N1C[C@@H]2COC[C@]2(COc2ccccn2)C1	5.57%
CC(=O)NCCCNC(=O)Nc1ccccc1-n1nc(C)cc1C	6.57%
O=C(c1ccn(COc2ccc(F)cc2)n1)N1CCCCCC1	9.84%
COc1ncccc1CN1CCC2(CC1)CC(OCC1CC1)CO2 (configuration not stated)	4.33%
O=C(c1cc[nH]n1)N1CCc2ncnc(N3CCSCC3)c2CC1	-3.67%
CCSCc1ccnc(NC(=O)C2CCCO2)c1 (configuration not stated)	5.39%

SMILES	cytotoxicity at 10 µM
CN(Cc1ccccc1)CC(C)(C)NC(=O)c1cnccn1	6.95%
CS(=O)(=O)NCc1cc2n(n1)CCCN(Cc1ccc(Cl)s1)C2	2.81%
O=C(c1ccco1)N1CC[C@@H]2[C@H]1CCC(=O)N2c1ccccc1	-110%
CCOc1ccc(CN2C(=O)CC(C)(C)C2=O)nc1	-11.9%
Cc1noc(CCNS(=O)(=O)N2CCCC2c2ccc(C)o2)n1 (configuration not stated)	-10%
COc1cc(C)c(CNC(C)c2nc(C)cs2)cc1OC (configuration not stated)	2.58%
Clc1ccccc1-c1nnc(CNCCn2cccn2)o1	1.4%
O=C(NCCc1ccccn1)[C@@]12CCO[C@@H]1CCN(C1CCC1)C2	8.03%
Cn1c(-c2cccs2)nn(CCNS(=O)(=O)c2ccccc2Cl)c1=O	-9.48%
Cn1nnc2cc(C(=O)NS(=O)(=O)c3ccc(F)cc3)ccc21	5.46%
CC(C)(C)c1ncc(C(=O)NCCNS(C)(=O)=O)s1	-6.14%
CC(=O)Nc1nc(C)c(S(=O)(=O)NCCc2cccnc2)s1	-10.5%
CCC(CC)CNCC1(S(C)(=O)=O)CCOCC1	0.354%
O=C1CC(NS(=O)(=O)c2ccccc2)CN1Cc1ccccc1 (configuration not stated)	6.89%
O=C(CCC(=O)N1CCC(Oc2ncccc2Br)CC1)c1ccccc1	30.4%
CN(C)S(=O)(=O)NCC(O)c1cc2ccccc2s1 (configuration not stated)	-13.2%
CCOCC1CCN(C(=O)Nc2ccc3c(c2)CCCN3C)C1 (configuration not stated)	10.1%
Cc1csc(CNC(=O)NCC(O)c2ccc(F)cc2)n1 (configuration not stated)	12.1%
CNC(=O)c1ccnc(N2CCCC(COc3cccc(C)c3)C2)c1 (configuration not stated)	7.68%
CN(C)C(C(=O)N1CCN(S(N)(=O)=O)CC1)c1ccccc1F (configuration not stated)	0.199%
O=C(NCCn1ccnc1)N1CCCC1c1cccs1 (configuration not stated)	-7.51%
COCCn1c(CN2CCCO2)cnc1S(=O)(=O)CC1CCCCC1	-8.62%
CNS(=O)(=O)c1cccc(C(C)NCc2ccc(C)o2)c1 (configuration not stated)	-3.69%
